According to the EternaBench riboswitch data:

Tested on: MS2 coat protein
Assay: apparent Kd, MS2 coat protein; higher = weaker binding; RNA-MaP array; theophylline 2 mM where present
In short: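 The apparent Kd is reported as the median of filtered per-cluster binding-curve fits. To get these curves, designs transcribed by stalled E. coli RNA polymerase on Illumina sequencing-chip clusters were titrated with SNAP-549-labelled MS2 coat protein from 0.7 or 1.5 nM, doubling to 3 µM. Titrations were run without and then with constant ligand in 100 mM Tris-HCl pH 7.5, 80 mM KCl, 4 mM MgCl2, BSA, DTT, yeast tRNA and Tween-20, and green signal was normalised to red-channel RNA signal and control-cluster median Fmax.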

[1] = designed as: OFF switch for theophylline, no ligand
[2] = ligand present: theophylline, designed as: OFF switch for theophylline
[3] = designed as: ON switch for theophylline, no ligand
[4] = ligand present: theophylline, designed as: ON switch for theophylline

Sequence | apparent Kd [1] [nM] | apparent Kd [2] [nM] | apparent Kd [3] [nM] | apparent Kd [4] [nM]
ACGUCCAGGUUAAUCGUGGACAUGGUCGAUACCAGUAUUUUAAUCUACCCUUGGCAGCGACAUGAGGAUCACCCAUGUGCGAUGA | 12.5 | 23.4 |  | 
ACGUCCCGUUUACUCGUGGGUUAGGUCGAUACCAGUAUUCAAACUUACCCUUGGCAGCGACAUGAGGAUCACCCAUGUGCGAAGA | 17.6 | 99.5 |  | 
ACGUCUCGUUUACUCGUGGGUUAGCUCGAUACCAGUAUUCAAACUUACCCUUGGCAGCGACAUGAGGAUCACCCAUGUGCGAAGA | 16.4 | 54.9 |  | 
ACUCGGUGUUUGUUGCUCCGAGUACGUGAUACCAGUUAAUUUUAUGGCCCUUGGCAGCAUGGGACAUGAGGAUCACCCAUGUUUA |  |  | 375 | 396
ACUUUGUCGGGUGAUACCAGCCUCGGCACAUCUCGUGCCGAACAUGAGGAUCACCCAUGUGGCCCUUGGCAGCACAUGACAAAUC |  |  | 341 | 59.5
AGACAUGAGGAUCACCCAUGUAGCAUGGAUACCAGAUCCAGAUUUAUCCCUUGGCAGCUGUGGUACAGUGAUGGAUUGCUCCUAG | 79 | 122 |  | 
AGAUUACAUGUUUUAAUAAGAUAAACUGAUACCAGUGUAUAUAUUCACCCUUGGCAGCAGCAACAUGAGGAUCACCCAUGUAUUA |  |  | 16 | 15.2
AGGCAGUAGGUGAUCCACUGCCAAGGUGAUACCAGCAUCGAAAGAUGCCCUUGGCAGCACCAACAUGAGGAUCACCCAUGUAAUA |  |  | 108 | 663
AGUACUCGAACGGAUACCAGCCGGACAUGAGGAUCACCCAUGUCCUACCAUGGUUCGGUUGGCCCUUGGCAGCCGUUCGUGUACA |  |  | 225 | 20.2
AGUGUUAUAACUGAUACCAGACCUUUGCUUAUACAUGAGGAUCACCCAUGUAAAAUGGCGGUCCCUUGGCAGCAGAGAAUACACA |  |  | 33.5 | 12.5
AUAACAUGAGGAUCACCCAUGUUGAGUGAUACCAGACUAUGUAAUGUCCCUUGGCAGCACAAGUAAAGUUAUAAAUAAUGAUAGA |  |  | 57.2 | 25.1
AUAAGUAAGUUUUCGUGUUUUAUUACAGAUACCAGACUAUACGUUGUCCCUUGGCAGCUGGAUUACAUGAGGAUCACCCAUGUUG | 24.5 | 54.3 |  | 
AUAAGUACGUCAGAUACCAGACAGCCAGACUUACAUGAGGAUCACCCAUGUGGAUGGACGGUCCCUUGGCAGCUGGCCGCAAAAG |  |  | 213 | 14.2
AUACCUAAUGUUACGUUUUCCUUUUCAGAUACCAGACUUUACGUUGUCCCUUGGCAGCUGUAUUACAUGAGGAUCACCCAUGUUG |  |  | 22 | 29.7
AUAUUAAAGAGUGAUACCAGACUACAUGAGGAUCACCCAUGUUACAUUUAAAUAUCAUUUGUCCCUUGGCAGCACAUUAAGUACA | 17.4 | 13.3 |  | 
AUCGUACCUGAGGAUACCAGCAUGUGAUCAUAACAUGAGGAUCACCCAUGUAAUCAGUGAUGCCCUUGGCAGCUUAGUCGAUACA |  |  | 75.5 | 45.2
AUCGUACCUGGUGAUACCAGCAAUUGCUCGUGACAUGAGGAUCACCCAUGUGGCCAGUGAUGCCCUUGGCAGCAUGGUCGGUGCA |  |  | 164 | 89.3
AUGCACCUCGUCCAGGCAAUCUUUAGUGAUACCAGCUAACUCCUUGGCCCUUGGCAGCACAUGAGGAUCACCCAUGUGCGACAUC | 11.9 | 14 |  | 
AUGUCGUUGAAUAUAGCGGCUUGGUGUGAUACCAGAAUGAUCUAAUUCCCUUGGCAGCAUUACAUGAGGAUCACCCAUGUUCAGG |  |  | 24 | 23.9
AUUAAUUGUCGUGAUACCAGACAUACAUGAGGAUCACCCAUGUUAAGUAACAUUUUUUAUGUCCCUUGGCAGCACUUUUUAAUUA |  |  | 19.4 | 11.5
AUUAUCAUGGUCAUAUAUAUUUCGUCAGAUACCAGACUAGAUAUAGUCCCUUGGCAGCUGUUACAUGAGGAUCACCCAUGUUAUA | 116 |  |  | 
CAAACAUGAGGAUCACCCAUGUAAUCAGAUACCAGUGACGAAAGUCACCCUUGGCAGCUGAGUACAUAUUGGCAGAGGUGUUUGA | 67 | 75 |  | 
CAGAACAUGAGGAUCACCCAUGUCAGGGAUACCAGCUCAGACAUGGGCCCUUGGCAGCUCUGUGGCUGACGAAAGUCAGCAUCUG |  |  | 60.8 | 185
CCUCAUGUGGUGCUGCACAUGAGAGGUGAUACCAGCAUCGAAAGAUGCCCUUGGCAGCACCAACAUGAGGAUCACCCAUGUAAUA |  |  | 57.4 | 135
CGACUACAGCGUGAUACCAGUGACAGAUACCAGUCUAGACAUGAGGAUCACCCAUGUACGCGCCCUUGGCAGCACACUAGAUCGA |  |  | 89.4 | 49.9
CGAGUCCGCUGAUGGGCUAAGUCAGGUGAUACCAGCCACUCCCGCGGCCCUUGGCAGCACAUGAGGAUCACCCAUGUAGGGCUUG | 19.6 | 338 |  | 
CGCUACGUAACUGAUACCAGUGUACUGACAUGAGGAUCACCCAUGUUGGGUUUUGUUGUACACCCUUGGCAGCAGAAUCGUAGCG | 70.3 | 95.3 |  | 

Sequence | apparent Kd [1] [nM] | apparent Kd [2] [nM] | apparent Kd [3] [nM] | apparent Kd [4] [nM]
CGGCCCUCACAUGAGGAUCACCCAUGUGAUACCAGCCUGGAAACAGGCCCUUGGCAGCACAGGUCAUCAAAAGAUGACCAAGCCG | 12.5 | 63.9 |  | 
CUCGAGUUAUGAGAUACCAGACUAUAGUUUACAUGAGGAUCACCCAUGUUAUGGGUGGUAGUCCCUUGGCAGCUCAUAUGUUUAA | 225 | 812 |  | 
GACAUGAGGAUAGAUACCAGCGACAUGAGGAUCACAUGAGGAUCACCCAUGUGUAGUAUACGCCCUUGGCAGCUAACAUGAGGAU |  |  | 108 | 94
GAGCUGAUGUAGAGUGGAUAUCCUUGAGAUACCAGUACAGAAAUGUACCCUUGGCAGCUCUUCUUUACAUGAGGAUCACCCAUGU | 13.1 | 17.5 |  | 
GAUAGUUGAAGGGAUACCAGCCUGGACAUGAGGAUCACCCAUGUAGCAUGUUUGAAACUGGGCCCUUGGCAGCCCAUAUUGUGUA |  |  | 22.4 | 14.4
GAUGAACUAUUUGAUACCAGACUACAUGAGGAUCACCCAUGUGAGUUUAUACUUCAGUCAGUCCCUUGGCAGCAAAUAGUUUAUC | 44.9 | 99.3 |  | 
GAUGAUAUUGCAGAUACCAGACACAUGAGGAUCACCCAUGUCGCUGAGUUGCUGGAUCGUGUCCCUUGGCAGCUGCGAUAUCAUC | 19.5 | 180 |  | 
GAUGAUAUUGCAGAUACCAGACACAUGAGGAUCACCCAUGUCGUUGGGUCGCUGGGUCGUGUCCCUUGGCAGCUGCGAUAUCAUC | 30.7 | 263 |  | 
GCAAUAACGAUUGAUACCAGCAUGUUAACAUGAGGAUCACCCAUGUUAAGGAUAACAUAAUGCCCUUGGCAGCAACGGAAAGCCG |  |  | 24.3 | 14
GCACCAGGUACGGAUACCAGACUCUGCCGAUUGGGUGAACAUGAGGAUCACCCAUGUUAGGUCCCUUGGCAGCCGUACCUGGUGC | 28.3 | 487 |  | 
GCACUACAUGAGGAUCACCCAUGUGCAGAUACCAGAGGUGUAUGCCUCCCUUGGCAGCUGCGUCGCUCUGGAAGCCUAUUGGUUU |  |  | 15.6 | 20.9
GGAAUUAAGACUGAUACCAGUCAAGAUAAUCAUAAGAAUAAACAUGAGGAUCACCCAUGUGACCCUUGGCAGCAGACUAAUACCG |  |  | 31 | 29.6
GGCUAGUGCAUCGAUACCAGCUACAUGAGGAUCACCCAUGUAGGAAGGGUGGUACUCGAUAGCCCUUGGCAGCGAACACCUCCGG | 16.1 | 31.4 |  | 
GGUGGCUGGACUGAUACCAGCCACCACCGAUAGACCACAUGAGGAUCACCCAUGUUGGGUGGCCCUUGGCAGCAGUCUAGCUGCC |  |  | 561 | 1240
UACAGUACAACAGAUACCAGACAGUACUCUAGAUUGCAACAUGAGGAUCACCCAUGUAUAGUCCCUUGGCAGCUGUAAUGGGUGA |  |  | 180 | 441
UCCUUAGAUACUGAUACCAGACUACAGUAAACAUGAGGAUCACCCAUGUUUGAUCACUAAGUCCCUUGGCAGCAGGUACAUGGGA |  |  | 11.3 | 9.08
UCGACAGUGAACGAUACCAGCGUCACGUGGCCGGUGGUCACAUGAGGAUCACCCAUGUAACGCCCUUGGCAGCGUGCACGUAUCC | 26.1 | 184 |  | 
UCGCUCGCCGGAAGGCGAGCGAGUUGCGAUACCAGCCCGGAAACGGGCCCUUGGCAGCGCACAUGAGGAUCACCCAUGUCAUGUU | 19.4 | 26.2 |  | 
UCGUGAGUUUCGGAUACCAGUGUUGUCGAUACAUGAGGAUCACCCAUGUUAGAGGAUGUACACCCUUGGCAGCCGGCUGUGGCGG |  |  | 18.6 | 11.3
UCGUGUAUAACGGAUACCAGUGAGAAGGAUACAUGAGGAUCACCCAUGUGAGUUGAUGUACACCCUUGGCAGCUGUAUAUAUCUA |  |  | 75.5 | 49.6
UGACAUUGCUCAGAUACCAGACAUGAGGAUCACCCAUGUACCAAGGUAAAGAAAUAACGUGUCCCUUGGCAGCUGAGCAAUGUCU | 10.1 | 98.8 |  | 
UGACAUUGCUCAGAUACCAGACAUGAGGAUCACCCAUGUGCCAACGUACAAAUAAUAAAUGUCCCUUGGCAGCUGAGCAAUGUCU | 11.4 | 35 |  | 
UGUAACAUGAGGAUCACCCAUGUAAGUGAUACCAGAUAAGUAGUAGUCCCUUGGCAGCAUAUUGGGCAAGUGUAUAGUCUAUACG |  |  | 49.8 | 53.5
UGUAUGUGAUCUGAUACCAGUCCCUUGGCAGCAACAUGAGGAUCACCCAUGUAGAUACCAGACCCUUGGCAGCAGAUCGCAUACU |  |  | 9.06 | 8.27
UGUAUGUGAUUUGAUACCAGAUCAGCUGGUUAUACAUGAGGAUCACCCAUGUUACUUUGGGUCCCUUGGCAGCAAAUCGCAUACU |  |  | 487 | 28.4
UUAAAUGUGACGGAUACCAGCGUGUUGUAGAACAUGAGGAUCACCCAUGUAGUGAUCAUGCGCCCUUGGCAGCUGGUAUGUUUGA |  |  | 379 | 607
